# Measured values reported in ChEMBL document CHEMBL3992493, “New approach of delivering cytotoxic drugs towards CAIX expressing cells: A concept of dual-target drugs” (Eur J Med Chem, 2017).
# Activity calls are given as the source filed them. The calls are words filed in the database; no cut-off is given here.
# Columns and labels:
# MDCK [1] = experiment: Cytotoxicity against MDCK cells expressing carbonic anhydrase 9 assessed as reduction in cell viability preincubated for 2 hrs followed by 72 hrs incubation under normoxic condition by Alamar blue assay; type: functional, cell-based; conditions: Canis lupus familiaris
# In short: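 CAIX-overexpressing or scrambled-vector MDCK cells in DMEM/10% FBS, attached overnight, held 24 h at 21% O2/5% CO2. Drug added (0.5% DMSO vehicle) for 2 h, washed off, then 72 h further normoxic growth. Viability measured by 2 h alamarBlue conversion under normoxia.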
# Carbonic anhydrase 12 = Carbonic anhydrase 12 (Homo sapiens, UniProt O43570); experiment: Binding affinity to recombinant human carbonic anhydrase 12 after 15 mins by stopped-flow CO2 hydration assay
# Carbonic anhydrase 12, sequence (O43570 whole entry): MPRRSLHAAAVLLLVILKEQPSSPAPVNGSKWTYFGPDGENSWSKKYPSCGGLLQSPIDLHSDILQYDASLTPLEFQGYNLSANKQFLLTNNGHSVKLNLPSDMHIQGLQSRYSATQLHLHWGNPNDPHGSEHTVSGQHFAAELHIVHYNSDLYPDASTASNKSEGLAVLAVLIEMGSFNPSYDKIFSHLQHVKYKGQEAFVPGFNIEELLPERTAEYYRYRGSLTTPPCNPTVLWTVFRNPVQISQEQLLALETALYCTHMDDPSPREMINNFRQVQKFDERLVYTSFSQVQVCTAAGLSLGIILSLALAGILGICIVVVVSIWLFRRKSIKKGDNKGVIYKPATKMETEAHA
# Carbonic anhydrase 2 = Carbonic anhydrase 2 (Homo sapiens, UniProt P00918); experiment: Binding affinity to recombinant human carbonic anhydrase 2 after 15 mins by stopped-flow CO2 hydration assay
# MDCK [2] = experiment: Cytotoxicity against MDCK cells expressing carbonic anhydrase 9 assessed as reduction in cell viability after 2 hrs under hypoxic condition by Alamar blue assay; type: functional, cell-based; conditions: Canis lupus familiaris
# In short: (§1)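 MDCK cells transfected with human CAIX (CAIX+) or scrambled control vector (CAIX−), in DMEM/10% FBS, seeded and attached overnight. Medium replaced with pre-equilibrated hypoxic DMEM (0.2% O2, 5% CO2) for 24 h. Compounds in DMSO (0.5%) added for 2 h, then washed off. Cells regrown 72 h in normoxia. Viability read by alamarBlue conversion for 2 h under normoxia.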
# MDCK [3] = experiment: Cytotoxicity against carbonic anhydrase 9 knockdown MDCK cells assessed as reduction in cell viability after 2 hrs under hypoxic condition by Alamar blue assay; type: cell-based; conditions: Canis lupus familiaris; in short: as §1
# MDCK [4] = experiment: Cytotoxicity against carbonic anhydrase 9 knockdown MDCK cells assessed as reduction in cell viability preincubated for 2 hrs followed by 72 hrs incubation under normoxic condition by Alamar blue assay; type: cell-based; conditions: Canis lupus familiaris
# Carbonic anhydrase 1 = Carbonic anhydrase 1 (Homo sapiens, UniProt P00915); experiment: Binding affinity to recombinant human carbonic anhydrase 1 after 15 mins by stopped-flow CO2 hydration assay
# Carbonic anhydrase 1, sequence (P00915 whole entry): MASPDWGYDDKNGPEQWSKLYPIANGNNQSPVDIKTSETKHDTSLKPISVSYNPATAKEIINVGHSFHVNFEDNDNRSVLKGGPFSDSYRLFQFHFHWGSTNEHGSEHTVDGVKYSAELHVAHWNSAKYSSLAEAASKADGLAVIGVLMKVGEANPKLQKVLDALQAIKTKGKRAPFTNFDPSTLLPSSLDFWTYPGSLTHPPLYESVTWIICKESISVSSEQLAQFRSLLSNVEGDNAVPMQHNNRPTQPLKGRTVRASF
# Carbonic anhydrase 9 = Carbonic anhydrase 9 (Homo sapiens, UniProt Q16790); experiment: Binding affinity to recombinant human carbonic anhydrase 9 after 15 mins by stopped-flow CO2 hydration assay
# HCT-116 = experiment: Effect on mitochondrial respiration in human HCT116 cells expressing carbonic anhydrase 9 assessed as reduction in oxygen consumption rate at 0.5 mM […]; type: functional, cell-based
Structure (SMILES),IC50 (MDCK [1]) [µM],Ki (Carbonic anhydrase 12) [µM],Ki (Carbonic anhydrase 2) [µM],IC50 (MDCK [2]) [µM],IC50 (MDCK [3]) [µM],IC50 (MDCK [4]) [µM],Ki (Carbonic anhydrase 1) [µM],Ki (Carbonic anhydrase 9) [µM],Activity (HCT-116)
NS(=O)(=O)c1ccc(NC(=O)OCCCCc2ccc(N(CCCl)CCCl)cc2)cc1,56,9.38,0.553,62,8,8,5.58,2.74,–
NS(=O)(=O)c1ccc(CCNc2n[n+]([O-])c3ccccc3[n+]2[O-])cc1,> 300,–,–,> 300,300,> 300,–,0.383,–
NS(=O)(=O)c1ccc(CCNc2n[n+]([O-])c3cc4c(cc3[n+]2[O-])CCC4)cc1,> 300,–,–,> 300,> 300,> 300,–,0.307,–
NS(=O)(=O)c1ccc(CNC(=O)OCCCCc2ccc(N(CCCl)CCCl)cc2)cc1,98,9.57,0.265,100,52,86,6.14,4.13,–
Nc1n[n+]([O-])c2ccccc2[n+]1[O-] [TIRAPAZAMINE],> 300,> 50,> 50,95,< 50,> 300,> 50,> 50,–
N=C(N)NC(=N)NCCc1ccccc1,–,–,–,–,–,–,–,–,Active
NS(=O)(=O)c1ccc(CNC(=O)CCCc2ccc(N(CCCl)CCCl)cc2)cc1,98,7.34,0.747,92,14,18,5.95,8.97,–
NS(=O)(=O)c1ccc(CCNC(=O)CCCc2ccc(N(CCCl)CCCl)cc2)cc1,100,10.2,0.45,100,18,18,8.4,4.61,–
NS(=O)(=O)c1ccc(CCNC(=O)OCCCCc2ccc(N(CCCl)CCCl)cc2)cc1,99,13.6,0.504,100,81,89,5.67,3.85,–
